Measured values: ChEMBL document CHEMBL1155512, “Chemoenzymatic synthesis and cannabinoid activity of a new diazabicyclic amide of phenylacetylricinoleic acid” (Bioorg Med Chem Lett, 2010)
Active and inactive are the calls of the source. The rule behind the calls is not given here.

Columns and labels:
Rattus norvegicus [1] = test: Increase of pain perception in Wistar rat assessed as latency at 10 to 40 mg/kg, ip measured after 30 to 45 mins by hotplate method; format: functional, organism-based
Outline: (§1)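 Individually housed rats (22 °C, 12:12 h light–dark, food and water ad libitum) were randomized to ip vehicle, 10, 20 or 40 mg/kg. Extra groups (n = 10) got 20 or 40 mg/kg 15 min after AM251 (3 mg/kg ip); another group got AM251 alone. Pain perception was read as hot-plate latency to signs of discomfort.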

Rattus norvegicus [2] = test: Reduction of core temperature in Wistar rat at 10 to 40 mg/kg, ip measured up to 45 mins in presence of AM251; format: functional, organism-based
Outline: (§2)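 Individually housed rats (22 °C, 12:12 h light–dark) were randomized to ip vehicle, 10, 20 or 40 mg/kg. Extra groups (n = 10) got 20 or 40 mg/kg 15 min after AM251 (3 mg/kg ip), plus an AM251-alone group. Core temperature was measured with a rectal probe after injection.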

Rattus norvegicus [3] = test: Reduction of core temperature in ip dosed Wistar rat up to 45 mins; format: functional, organism-based; outline: as §2
Rattus norvegicus [4] = test: Increase of pain perception in ip dosed Wistar rat assessed as latency after 30 to 45 mins by hotplate method; format: functional, organism-based; outline: as §1
Rattus norvegicus [5] = test: Induction addiction in Wistar rat at 20 mg/kg, ip assessed as signs of dependence; format: ADME, organism-based; design: dose 20 mg/kg, route intraperitoneal; details: in vivo
Outline: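 Conditioned place preference test at 20 mg/kg; time spent in the drug-paired compartment A was recorded as the index of rewarding effect or dependence.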

Rattus norvegicus [6] = test: Increase of pain perception in Wistar rat assessed as latency at 20 to 40 mg/kg, ip measured after 30 to 45 mins by hotplate method in presence of AM251; format: functional, organism-based; outline: as §1
Rattus norvegicus [7] = test: Effect on sleep-awake cycle in Wistar rat assessed as increase in rapid eye movement sleep at 20 mg/kg, ip measured up to 4 hrs by electromyographic analysis in presence of AM251; format: functional, organism-based; design: dose 20 mg/kg
Outline: (§3)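 Rats (n = 6/group) had two hippocampal EEG electrodes implanted stereotaxically under ketamine/xylazine/acepromazine anaesthesia, then recovered 10 days and habituated 24 h. Two ip injections 15 min apart: DMSO (1 ml/kg) or AM251, then vegetal oil (1 ml/kg) or test drug. Dosing was at dark-phase onset. Wake, SWS and REMS were scored from EEG/EMG as time per hour over 12 h, plus sleep latency.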

Rattus norvegicus [8] = test: Reduction of core temperature in Wistar rat at 10 to 40 mg/kg, ip after 15 mins; format: functional; details: dose mg/kg 10-40; route intraperitoneal; outline: as §2
Rattus norvegicus [9] = test: Reduction of core temperature in Wistar rat at 10 to 40 mg/kg, ip up to 45 mins; format: functional; details: dose mg/kg 10-40; route intraperitoneal; outline: as §2
Rattus norvegicus [10] = test: Effect on sleep-awake cycle in Wistar rat assessed as increase in non rapid eye movement sleep at 20 mg/kg, ip measured up to 4 hrs by electromyographic analysis; format: functional, organism-based; design: dose 20 mg/kg; outline: as §3
Rattus norvegicus [11] = test: Effect on sleep-awake cycle in Wistar rat assessed as increase in rapid eye movement sleep at 20 mg/kg, ip measured up to 4 hrs by electromyographic analysis; format: functional, organism-based; design: dose 20 mg/kg; outline: as §3

CCCCCC[C@H](C/C=C\CCCCCCCC(=O)N1CC2CC1CN2C)OC(=O)Cc1ccccc1 (stereo partly specified)
Activity (Rattus norvegicus [1]): Active | Activity (Rattus norvegicus [2]): inactive | Activity (Rattus norvegicus [3]): inactive | Activity (Rattus norvegicus [4]): inactive | Activity (Rattus norvegicus [5]): Non-toxic | Activity (Rattus norvegicus [6]): inactive | Activity (Rattus norvegicus [7]): inactive | T (Rattus norvegicus [8]): 1 °C | T (Rattus norvegicus [9]): 1.5 °C | Activity (Rattus norvegicus [10]): Active | Activity (Rattus norvegicus [11]): Active
